Data published in ChEMBL document CHEMBL1131121, “Inactivation of S-adenosyl-L-homocysteine hydrolase and antiviral activity with 5',5',6',6'-tetradehydro-6'-deoxy-6'-halohomoadenosine analogues (4'-haloacetylene analogues derived from adenosine)” (J Med Chem, 1998).
Values after ≈ are worked out from the molar mass of the structure shown.

How the values were obtained:
[1] = system: Vero; assay: concentration required to inhibit Coxsackie virus B4-induced cytopathicity by 50% in Vero cells; assay type: functional, cell-based; settings: Chlorocebus sabaeus
In short: (§1)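 Assay measured inhibition of virus-induced cytopathicity in confluent E6SM, HeLa or Vero monolayers. Cells were inoculated with 100 CCID50 of virus for 1 h adsorption, then unbound virus was removed. Cultures were incubated with serial compound concentrations (400, 200, 100 … µg/mL). Cytopathicity was scored once virus control cultures reached complete CPE, and the 50% effective concentration was derived.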

[2] = system: Vero; assay: concentration required to inhibit Sindbis virus -induced cytopathicity by 50% in Vero cells; assay type: functional, cell-based; settings: Chlorocebus sabaeus; in short: as §1
[3] = target: T1, Adenosylhomocysteinase (Homo sapiens, UniProt P23526); assay: Inhibition of S-adenosyl-homocysteine hydrolase at 100 uM concentration
In short: (§2)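 Recombinant human placental AdoHcy hydrolase was exposed to 100 µM inhibitor in buffer A (50 mM potassium phosphate, pH 7.2, 1 mM EDTA) at 37 °C for 20 min. Residual activity was measured in the synthetic direction with 1 mM Ado plus 5 mM Hcy for 5 min at 37 °C. The reaction was stopped with HClO4 and AdoHcy quantified by C18 reverse-phase HPLC.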
Target sequence in this assay (P23526 2-432 limits assumed): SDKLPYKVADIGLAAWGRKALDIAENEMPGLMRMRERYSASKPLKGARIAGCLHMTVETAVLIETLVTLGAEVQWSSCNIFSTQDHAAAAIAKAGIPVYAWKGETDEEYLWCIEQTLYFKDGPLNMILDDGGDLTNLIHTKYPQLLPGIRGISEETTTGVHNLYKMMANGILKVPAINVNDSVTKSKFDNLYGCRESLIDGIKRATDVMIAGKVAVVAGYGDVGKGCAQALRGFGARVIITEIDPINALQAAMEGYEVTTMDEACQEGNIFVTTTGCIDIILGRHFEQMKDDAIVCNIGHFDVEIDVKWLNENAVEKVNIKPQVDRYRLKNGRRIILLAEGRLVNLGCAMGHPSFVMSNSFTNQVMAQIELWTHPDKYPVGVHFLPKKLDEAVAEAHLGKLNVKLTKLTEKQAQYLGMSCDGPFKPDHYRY

[4] = system: HeLa; assay: concentration required to inhibit RSV-induced cytopathicity by 50% in HeLa cells; assay type: functional, cell-based; settings: Homo sapiens; in short: as §1
[5] = system: Vero; assay: concentration required to inhibit reovirus-1-induced cytopathicity by 50% in Vero cells; assay type: functional, cell-based; settings: Chlorocebus sabaeus; in short: as §1
[6] = system: E6SM; assay: concentration required to inhibit HSV-1/TK (B2006) or VMW1837-induced cytopathicity by 50% in E6SM cells; assay type: functional, cell-based; settings: Homo sapiens; in short: as §1
[7] = system: Vero; assay: concentration required to inhibit parainfluenza-3 virus-induced cytopathicity by 50% in Vero cells; assay type: functional, cell-based; settings: Chlorocebus sabaeus; in short: as §1
[8] = system: E6SM; assay: concentration required to inhibit VSV-induced cytopathicity by 50% in E6SM cells; assay type: functional, cell-based; settings: Homo sapiens; in short: as §1
[9] = target: T1, Adenosylhomocysteinase; assay: (§3) Kinetic constant calculated from the pseudo-first-order rate constant(k app) for S-adenosyl-homocysteine hydrolase inactivation
In short: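 Recombinant human placental AdoHcy hydrolase (25 nM) preincubated with 0–100 µM inhibitor in buffer A (50 mM potassium phosphate, pH 7.2, 1 mM EDTA) at 37 °C for 0–5 min. Residual activity then measured in the synthetic direction (Ado 1 mM, Hcy 5 mM, 37 °C, 5 min; AdoHcy by reverse-phase HPLC). k_app taken from log remaining activity vs time; k2 and Ki from Kitz–Wilson analysis.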
Target sequence in this assay (P23526 whole entry): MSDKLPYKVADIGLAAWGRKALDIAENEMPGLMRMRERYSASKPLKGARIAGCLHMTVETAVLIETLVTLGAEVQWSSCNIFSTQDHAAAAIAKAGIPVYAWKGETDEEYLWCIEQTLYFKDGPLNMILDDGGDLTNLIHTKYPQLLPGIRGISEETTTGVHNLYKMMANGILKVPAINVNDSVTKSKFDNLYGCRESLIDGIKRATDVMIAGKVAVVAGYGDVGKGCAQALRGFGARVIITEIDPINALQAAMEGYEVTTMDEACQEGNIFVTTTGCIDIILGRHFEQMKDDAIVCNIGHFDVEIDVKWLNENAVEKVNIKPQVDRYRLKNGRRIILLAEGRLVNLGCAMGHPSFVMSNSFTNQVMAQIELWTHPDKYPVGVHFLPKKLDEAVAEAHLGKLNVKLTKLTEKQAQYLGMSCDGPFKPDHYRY

[10] = target: T1, Adenosylhomocysteinase; assay: Inhibition of S-adenosyl-homocysteine hydrolase at 10 uM concentration was determined from enzyme activity remaining; values are per cent of control
Target sequence in this assay (P23526 2-432 limits assumed): as the sequence (P23526 2-432 limits assumed) above

[11] = system: HeLa; assay: concentration required to inhibit VSV-induced cytopathicity by 50% in HeLa cells; assay type: functional, cell-based; settings: Homo sapiens; in short: as §1
[12] = system: E6SM; assay: Minimum inhibitory concentration (MIC) required to elicit a microscopically visible alteration of cell morphology in E6SM cells; assay type: functional; settings: Homo sapiens
[13] = target: T1, Adenosylhomocysteinase; assay: (§4) Enzyme-mediated release of Adenine(Ade) from the compound; assay type: functional
In short: (§5)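 AdoHcy hydrolase (10 µM) was incubated with 100 µM compound in buffer A at 37 °C for 20 min. At each time point the reaction was stopped with 5 M HClO4 and adenine measured by HPLC. The peak identity was confirmed by co-injection with authentic adenine and by CI/NH3 mass spectrometry.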
Target sequence in this assay (P23526 2-432 limits assumed): as above

[14] = target: T1, Adenosylhomocysteinase; assay: NADH content of the enzyme (percentage of total coenzyme) from the compound; assay type: functional
In short: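 AdoHcy hydrolase (10 µM) in buffer A was incubated with 100 µM compound at 37 °C for 20 min. Conversion of enzyme-bound NAD⁺ to NADH was followed by UV absorbance at 340 nm and quantified against a standard curve. Values are given as % of total coenzyme.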
Target sequence in this assay (P23526 2-432 limits assumed): as above

[15] = system: Vero; assay: concentration required to inhibit Punta Toro virus-induced cytopathicity by 50% in Vero cells; assay type: functional, cell-based; settings: Chlorocebus sabaeus; in short: as §1
[16] = target: T1, Adenosylhomocysteinase; assay: as §3; remark: listed apart in the source
In short: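 For time-dependent inactivation, enzyme (25 nM) was incubated with various inhibitor concentrations in buffer A at 37 °C for 0–5 min, then residual synthetic-direction activity was assayed by HPLC. k_app was taken from the log(remaining activity) versus time plot. k2 and Ki were derived from k_app and [I] by the Kitz–Wilson method.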
Target sequence in this assay (P23526 2-432 limits assumed): as above

[17] = system: HeLa; assay: Minimum inhibitory concentration (MIC) required to elicit a microscopically visible alteration of cell morphology in HeLa cells; assay type: functional; settings: Homo sapiens
[18] = system: E6SM; assay: concentration required to inhibit HSV-1(KOS)-induced cytopathicity by 50% in E6SM cells; assay type: functional, cell-based; settings: Homo sapiens; in short: as §1
[19] = system: E6SM; assay: concentration required to inhibit HSV-2(G)-induced cytopathicity by 50% in E6SM cells; assay type: functional, cell-based; settings: Homo sapiens; in short: as §1
[20] = system: Vero; assay: Minimum inhibitory concentration (MIC) required to elicit a microscopically visible alteration of cell morphology in Vero cells; assay type: functional; settings: Chlorocebus sabaeus
[21] = target: T1, Adenosylhomocysteinase; assay: Enzyme-mediated release of halide ions from the compound; assay type: functional
In short: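 Enzyme (10 µM) was incubated with 100 µM compound in buffer A at 37 °C for 20 min and the filtrate collected through a 3000 Mr cutoff device. Cl⁻ and Br⁻ were measured by anion-exchange HPLC with conductivity detection (1.5 mM p-hydroxybenzoic acid/2% methanol, pH 8.5). I⁻ was measured by C18 ion-pair HPLC at 260 nm. All ions were quantified against standard curves.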
Target sequence in this assay (P23526 2-432 limits assumed): as above

[22] = target: T1, Adenosylhomocysteinase; assay: Inhibition of S-adenosyl-homocysteine hydrolase at 0.1 uM concentration was determined from enzyme activity remaining; values are per cent of control
[23] = target: T1, Adenosylhomocysteinase; assay: Effect on the S-adenosyl-homocysteine hydrolase activity; assay type: functional; in short: as §2
[24] = system: HeLa; assay: concentration required to inhibit Coxsackie virus B4-induced cytopathicity by 50% in HeLa cells; assay type: functional, cell-based; settings: Homo sapiens; in short: as §1
[25] = target: T1, Adenosylhomocysteinase; assay: Inhibition of S-adenosyl-homocysteine hydrolase at 1 uM concentration was determined from enzyme activity remaining; values are per cent of control
[26] = system: E6SM; assay: concentration required to inhibit vaccinia virus-induced cytopathicity by 50% in E6SM cells; assay type: functional, cell-based; settings: Homo sapiens; in short: as §1
[27] = system: Vero; assay: concentration required to inhibit reovirus-1 induced cytopathicity by 50% in Vero cells; assay type: functional, cell-based; settings: Chlorocebus sabaeus; in short: as §1
[28] = target: T1, Adenosylhomocysteinase; assay: Inhibition of S-adenosyl-homocysteine hydrolase at 100 uM concentration was determined from S-adenosylhomocysteine hydrolase activity remaining; settings: values are per cent of control; in short: as §2
[29] = target: T1, Adenosylhomocysteinase; assay: Inhibition of S-adenosyl-homocysteine hydrolase at 100 uM concentration was determined from enzyme activity remaining; settings: values are per cent of control; in short: as §2
[30] = target: T1, Adenosylhomocysteinase; assay: Inhibition of S-adenosyl-homocysteine hydrolase at 01 uM concentration was determined from enzyme activity remaining
In short: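 Recombinant human placental AdoHcy hydrolase (25 nM) was preincubated with 0–100 µM inhibitor in buffer A (50 mM potassium phosphate, pH 7.2, 1 mM EDTA) at 37 °C for 20 min. Remaining activity was assayed as AdoHcy formed from 1 mM Ado and 5 mM Hcy (5 min, 37 °C), then HClO4 quench and C18 HPLC. Results are given as % activity remaining.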

[31] = target: T1, Adenosylhomocysteinase; assay: as §4; in short: as §5

Structure (SMILES)	EC50 [1] [µM]	EC50 [2] [µM]	EC50 [4] [µM]	EC50 [5] [µM]	EC50 [6] [µM]	EC50 [7] [µM]	EC50 [8] [µM]	Ki [9] [µM]	residual activity [10] [%]	EC50 [11] [µM]	MIC [12] [µM]	Total coenzyme [14] [%]	EC50 [15] [µM]	k2 [16] [min⁻¹]	MIC [17] [µM]	EC50 [18] [µM]	EC50 [19] [µM]	MIC [20] [µM]	EC50 [24] [µM]	EC50 [26] [µM]	further results
Nc1ncnc2c1ncn2C1O[C@H](C#CI)[C@@H](O)[C@H]1O (some centres not stated)	> 104	> 104	> 260	> 0.78	> 10	2.6	0.08	1.1	8.8	260	26 (≈ 10.1 µg/mL)	96	> 104	0.095	> 1040	> 10	> 10	> 180	> 260	0.26	inhibition [3]: < 2%; Release [13]: 5.7%; Release [21]: 0%; residual activity [22]: 80%; Activity [23]: 1.4%; residual activity [25]: 44.6%
NC1=NC(CCCO)N(CCCO)c2[nH]cnc21 (configuration not stated)	> 2000	> 2000				1200				400			> 2000		> 2000			> 1600	> 2000		EC50 [27]: 240 µM
NC(=O)c1ncn([C@@H]2O[C@H](CO)[C@@H](O)[C@H]2O)n1 [RIBAVIRIN]	> 1600	64		64	128	64	192			192	> 1600		64		> 1600	960	960	> 1600	320	192	
Nc1ncnc2c1ncn2C1O[C@H](C#CBr)[C@@H](O)[C@H]1O (some centres not stated)	> 30	> 30	210	3	> 120	6	6	3.8	62.9	45	> 300	49	> 30	0.49	> 300	> 120	> 120	> 120	> 300	6	Release [13]: 28%; residual activity [28]: 56%; Release [21]: 70%; residual activity [22]: 91%; Activity [23]: 49%; residual activity [25]: 73.2%
Nc1ncnc2c1ncn2C1O[C@H](C#CCl)[C@@H](O)[C@H]1O (some centres not stated)	> 35	> 35	> 140	> 35	> 140	> 35	70	1.7	58.9	> 140	> 340	53	> 35	0.48	> 340	> 140	> 140	> 140	> 140	140	residual activity [29]: 55%; Release [21]: 28%; inhibition [30]: 64%; residual activity [22]: 89.3%; Activity [23]: 47%; Release [31]: 18%
